# Compound activity (PubChem)
# XBP1 UPR activ: adaptive UPR (XBP1) activation. CHO-XBP1 luciferase reporter, IRE1-XBP1 UPR activation, luminescence; percent of tunicamycin response, DMSO as zero. activation, % at 20 µM. 330,000 tested, 0.33% active. AID 463104;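 active = versus positive control, 20 µM dose yields 30% or more activation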;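 also: 100% = tunicamycin at 10 µg/mL and 0% = DMSO only wells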
#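 assay system = CHO-XBP1 luciferase reporter cells | amount = 1000 cells/well | buffer or medium = F12 plus 10% FBS | compound dosing = single point, 20 µM final compound, 1% DMSO | incubation = 16-18 h cell attachment at 37 °C, then 6 h compound exposure | detection = Steady-Glo luminescence read | controls = tunicamycin 10 µg/mL and vehicle-only wells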
# Mdm2 MdmX PPI: human Mdm2/MdmX binding inhibition; O15151+Q00987; SaOS-2 split-luciferase Mdm2/MdmX complementation, luminescence; inhibition, % at 8 µM; 330,000 tested, 3% active;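 active = inhibition of at least 50% at 8 µM in the primary screen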
# Target sequence (O15151 whole entry, looked up): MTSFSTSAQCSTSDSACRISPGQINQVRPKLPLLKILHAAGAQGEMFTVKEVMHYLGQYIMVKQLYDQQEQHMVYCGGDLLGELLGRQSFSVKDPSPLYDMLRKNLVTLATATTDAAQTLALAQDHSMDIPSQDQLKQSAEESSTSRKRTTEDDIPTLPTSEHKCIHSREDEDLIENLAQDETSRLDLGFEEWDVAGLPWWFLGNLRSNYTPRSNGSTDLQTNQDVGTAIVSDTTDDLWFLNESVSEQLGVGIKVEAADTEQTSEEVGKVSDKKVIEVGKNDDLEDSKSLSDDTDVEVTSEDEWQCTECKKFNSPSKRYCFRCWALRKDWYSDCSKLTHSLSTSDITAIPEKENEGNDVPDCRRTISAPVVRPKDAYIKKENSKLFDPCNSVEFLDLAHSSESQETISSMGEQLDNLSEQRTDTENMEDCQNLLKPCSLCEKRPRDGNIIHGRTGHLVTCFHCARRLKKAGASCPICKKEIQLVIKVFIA
# Target sequence (Q00987 whole entry, looked up): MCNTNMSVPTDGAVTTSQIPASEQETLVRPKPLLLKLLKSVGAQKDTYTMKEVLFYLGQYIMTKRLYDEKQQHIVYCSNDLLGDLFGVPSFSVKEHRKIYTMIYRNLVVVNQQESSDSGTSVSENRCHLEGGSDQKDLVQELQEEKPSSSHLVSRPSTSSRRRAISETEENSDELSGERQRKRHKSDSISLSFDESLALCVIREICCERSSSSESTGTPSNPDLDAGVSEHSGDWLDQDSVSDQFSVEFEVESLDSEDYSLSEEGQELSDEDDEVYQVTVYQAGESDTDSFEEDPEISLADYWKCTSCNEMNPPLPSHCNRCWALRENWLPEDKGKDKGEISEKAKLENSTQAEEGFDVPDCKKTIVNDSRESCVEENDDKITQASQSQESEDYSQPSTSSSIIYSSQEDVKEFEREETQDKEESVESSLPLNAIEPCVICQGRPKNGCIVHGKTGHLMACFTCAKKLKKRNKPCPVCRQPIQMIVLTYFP
# CSC inhib: blocks cancer stem cells. cancer stem cell-like cells viability, luminescence. 300,000 tested, 1.1% active. inhibition, % at 7.5 µM; in the data active = inhibition above about 75%; tested in HMLE shEcad cells
# SKKanGAS inh: SKKanGAS growth inhibition | inhibition, % at 7.5 µM | 300,000 tested, 1.3% active | S. pyogenes SKKanGAS, kanamycin growth, BacTiter-Glo, 6 h;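 active = mean replicate score, as percent of positive control median, at least 50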;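 also: strain carries kanamycin resistance gene driven by streptokinase promoter and grows in 40 µg/ml kanamycin; loss of luminescence reflects streptokinase promoter inhibition or plain growth inhibition; 0% = median of DMSO wells and 100% = positive control at its reference dose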
# CHOP UPR activ: apoptotic UPR (CHOP) activation. CHO-CHOP luciferase reporter, luminescence; percent of tunicamycin response over DMSO baseline. activation, % at 10 µM. AID 449763. 330,000 tested, 0.34% active;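 active = at 10 µM dose, activation of 40% or more, normalized to positive control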;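 also: 100% = tunicamycin at 10 µg/mL and 0% = DMSO alone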
#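 Test system: CHO CHOP reporter cells. Input: 500 CHO-CHOP cells per well. Medium: F12 with 10% FBS. Technique: luciferase luminescence. Measure: percent activation relative to tunicamycin control. Dosing: 10 µM compound, 0.5% DMSO. Timing: 16-18 h cell attachment, then 6 h compound exposure, 37 °C.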
# Beta apoptosis: beta cell apoptosis inhibition | 300,000 tested, 0.8% active | AID 435005 | INS-1E cytokine-induced death, ATP luminescence, 48 h; percent of positive-control rescue, neutral wells zero | protection from apoptosis, % (no concentration beside the values);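 active = Every replicate reaches about 75%, or at least half do and their mean reaches it too, limit read from the data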;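 also: 0% = cytokine-treated negative control wells and 100% = positive control rescue; higher means more ATP so stronger rescue from cytokine killing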
# * marks the source's active call; other numbers are inactive results; · = no result given. A selection: hits, their analogues and other compounds. The true share with any hit is near 4.8%.
SMILES,XBP1 UPR activ,Mdm2 MdmX PPI,CSC inhib,SKKanGAS inh,CHOP UPR activ,Beta apoptosis
O=C(CCC(=O)Nc1cc(C(F)(F)F)ccc1Cl)N/N=C\c1cc([N+](=O)[O-])ccc1O,-5,49,16,103*,-1,40
COc1cccc(-c2sc3ccc(OC)cc3c2C#CC(C)(C)O)c1,4,-17,118*,·,7,-6
O=C(NC(=S)Nc1cccc(Cl)c1N1CCCCC1)c1cccs1,1,34,99*,60*,-1,12
CCCOC(=O)c1ccc(Oc2cn[nH]c2-c2ccc(OCC)cc2O)cc1,-2,21,-7,78*,2,-1
O=C(c1ccc(Br)c([N+](=O)[O-])c1)N1CCN(Cc2ccccc2)CC1,-1,28,-9,-2,1,·
Nc1ccc(Nc2ccc([N+](=O)[O-])cc2[N+](=O)[O-])cc1,-5,4,5,-7,-2,102*
CC(=O)Nc1ccc(C2=NNC(=Nc3cccc(S(=O)(=O)N(C)C)c3)SC2)cc1,-1,20,38,2,-1,96*
Cc1cccc(Nc2nc(-c3ccc(O)c(O)c3)cs2)n1,17,-124,57,2,100*,·
COc1ccc(OC)c(NC(=O)CSc2nc3n[nH]c(C)c3c(=N)n2-c2cccc(Cl)c2C)c1,2,49,21,22,1,4
O=C1C(Nc2ccccc2)=C/C(=N/S(=O)(=O)c2cccs2)c2ccccc21,·,·,112*,97*,·,105*
O=C(Cc1csc(NC(=O)Nc2cccc(Cl)c2)n1)NCc1cccnc1,-1,17,·,89*,3,2
Cc1noc(C)c1COc1cccc(C(=O)Nc2ccc(OCc3ccccc3)cc2)c1,-4,15,98*,26,-1,3
CCOc1cc(/C=N/N=C(N)N)ccc1OCc1ccc(Cl)cc1,·,·,106*,4,·,16
CCC(=O)NC(c1cccs1)c1cc(Cl)c2ccccc2c1O (stereo not given),2,12,8,·,0,-14
O=c1oc2ccc3ccccc3c2cc1-c1nc2ccccc2o1,-1,-1,3,-11,1,-2
CN(CCOc1ccc(Cl)cc1)C(=O)C1CCN(C(=O)c2ccc(Cl)cc2)CC1,-5,12,13,3,1,·
N#CC(c1ccc(Cl)cc1)N1CCOCC1 (stereo not given),-2,-19,5,1,0,-5
COc1ccc(NC(=O)c2c(N)no[n+]2[O-])cc1,-1,-21,103*,-2,2,3
COc1ccc(CCNc2cc(C)nc3c(-c4ccc(Cl)cc4)cnn23)cc1OC,-8,39,92*,27,-3,-1
CCc1ccc(S(=O)(=O)Nc2cc(SCC(=O)O)c(O)c3ccccc23)cc1,4,20,114*,21,2,-22
O=C(CCCc1nc(-c2ccc(Cl)cc2)no1)NC1CCCCC1,-3,4,13,-5,0,15
O=C(Nc1c2c(nn1-c1ccc(F)cc1)CS(=O)C2)c1ccc(Br)o1 (stereo not given),-3,11,12,1,0,-1
CCCCNc1c(-c2ccc(-c3cccc(Cl)c3)cc2)nc2ccccn12,4,-43,97*,43,10,110*
O=C(Cn1ccc2ccccc2c1=O)NCCC(=O)Nc1cccc(Cl)c1,0,-5,-7,-9,1,1
CCCCCCSc1ccc(-c2nc3ccc(C)cn3c2NC2CCCCC2)cc1,-3,4,40,19,4,10
SMILES,XBP1 UPR activ,Mdm2 MdmX PPI,CSC inhib,SKKanGAS inh,CHOP UPR activ,Beta apoptosis
CC(C)(C)c1ccc(OCCCC(=O)NC2=NCCS2)cc1,0,22,16,62*,0,-8
COc1ccc(/C=C/C(=O)c2ccccc2)cc1COc1ccc(F)cc1,1,9,29,1,1,3
Cn1cc(C[C@H](NC(=O)OC(C)(C)C)C(=O)N[C@@H](CO)Cc2ccccc2)c2ccccc21,-1,-4,4,7,1,7
CC(C)(C)c1ccc(/C=C/C(=O)c2ccc(NC3=NCCCS3)cc2)cc1,2,18,99*,·,-3,45
Cc1cccc(N2CCN(C(=O)c3cc4c(=O)n(C)c5ccccc5c4n3C)CC2)c1C,0,35,3,25,2,2
COc1ccc(C(CC(=O)c2ccccc2)CC(=O)c2ccccc2)cc1,3,2,-8,-8,-2,-3
CC(NC(=S)NC1CCC(C(C)(C)C)CC1)c1ccccc1 (stereo not given),4,21,30,81*,0,28
O=C(c1ccc(Br)cc1)c1cc2ccc(O)cc2oc1=O,-2,-4,7,4,3,-1
c1ccc(-c2nnc(-c3ccccc3)nn2)cc1,-7,-191,2,0,-1,-5
CC1COc2c(N3CCN(C)CC3)c(F)cc3c(=O)c(C(=O)O)cn1c23 (stereo not given),-7,-16,14,95*,1,-9
Cc1ccc(C(=O)NC(=S)N(C)C2CCCCC2)cc1Br,-2,33,23,85*,3,8
CCN(CC)CC(=O)N1c2ccccc2Sc2ccccc21,0,3,-6,0,-2,-1
N#Cc1c(SCC(=O)Nc2ccc(C(F)(F)F)cc2)sc2c(O)cc(=O)[nH]c12,-5,-8,-9,14,1,-5
Cc1cccc(-c2nnc(NC(=O)c3ccc(Cl)cc3)o2)c1,3,44,89*,122*,1,-1
Cc1ccc(CNC(=S)NC2CCC(C(C)(C)C)CC2)cc1 (stereo not given),-1,23,21,66*,2,5
CC(=O)c1ccc(NC(=O)c2sc3nc(C)c(C)c(C)c3c2N)cc1,-5,-72,·,5,1,·
COc1ccc(C2=Nn3c(nnc3-c3ccccc3OC)SC2)cc1OC,·,·,-3,3,·,22
O=C(CN1c2ccccc2Sc2ccccc21)NNC(=S)Nc1ccc(Cl)cc1,-2,19,31,89*,0,9
Cc1ccc(S(=O)(=O)N2C[C@@H]3CCCC[C@@H]3[C@@H](C)[C@H]2c2cn(Cc3ccccc3)c3ncccc23)cc1,3,41,·,·,25,·
CCOc1ccc(C(=O)Nc2nnc(C3=COCCO3)o2)cc1,-1,8,15,72*,0,2
c1cncc(-c2nnc(-c3cccnc3)nn2)c1,3,33,10,17,1,108*
COc1ccccc1/C=C1/SC(=S)N(CCC(=O)Nc2cccnc2)C1=O,-3,29,15,23,2,-5
COC(=O)CSc1nc(-c2ccc(F)cc2)cc(C(F)(F)F)n1,-2,10,-6,-2,-2,2
O=C(O)CN1C(=O)/C(=C\c2ccccc2OCc2ccc(Cl)cc2)SC1=S,-3,19,10,26,3,-4
